“Also recorded” adds a separate entry of the source. Like-named read-outs stand apart in the source and are kept apart here.

Usually IC50 stands for the midpoint of a concentration-inhibition curve.

One data set deals with Helminthosporium maydis. As to the kind of experiment: Antifungal activity, mycelial growth inhibition, Helminthosporium maydis. The class given is cell-based. Particulars: read-out: IC50 of antifungal activity; potato dextrose agar, 23 °C, 72 h; 50% reduction in area of mycelial colony. Put shortly:
(§1)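 Four doses of test peptide were mixed separately into potato dextrose agar at 45 °C and poured into small plates. Each plate then received an equal amount of mycelia, with a buffer-only control. After 72 h at 23 °C, colony area was measured. % inhibition = reduction in colony area relative to the control. IC50 was read from the % reduction versus concentration plot at 50% reduction.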

Data set [1] is described as follows: Thermal and pH stability of antifungal activity. The class given is physicochemical. Particulars: for thermostability: antifungal activity after thermal pretreatment. The procedure, abridged:
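Test peptide was pretreated at 0–100 °C for 10 min or at pH 0–3 and 10–14 for 30 min. Ions were also tested. Residual antifungal activity was then measured by the paper-disk assay on potato dextrose agar (2 μg peptide per disk, buffer control disk, 23 °C, 72 h), scoring inhibition crescents.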

The test system of data set [2] is a Helminthosporium species. Briefly: Antifungal activity, a Helminthosporium species. Format: cell-based. Particulars: in words. Put shortly:
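Mycelial disk-diffusion assay on potato dextrose agar. After the colony developed, sterile paper disks (0.625 cm) were placed 1 cm from the colony rim. Each disk received test peptide (60 μg or 300 μg) in 20 mM PBS, pH 6.0, and buffer served as the control. Plates were incubated at 23 °C for 72 h and scored for crescents of inhibition around the disks.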

Data set [3] has as its system Mycosphaerella arachidicola. As to the kind of experiment: Antifungal activity, mycelial growth inhibition, Mycosphaerella arachidicola. Format: cell-based. Put shortly: as §1
The test system of data set [4] is trypsin. As to the kind of experiment: Trypsin-inhibitory activity. Format: biochemical.
Data set [5] concerns HIV-1 reverse transcriptase. As to the kind of experiment: HIV-1 reverse transcriptase inhibitory activity. Format: biochemical. Particulars: in words.
Data set [6] deals with fungal species. As to the kind of experiment: Antifungal activity, fungal species in general or not specified. Format: cell-based. Particulars: for antifungal activity: in words.
For a further data set, the system named is Valsa mali. As to the kind of experiment: Antifungal activity, mycelial growth inhibition, Valsa mali. Format: cell-based. The conditions noted are these: read-out: IC50 of antifungal activity; potato dextrose agar, 23 °C, 72 h; 50% reduction in area of mycelial colony. The procedure, abridged:
as §1

Data set [7] relates to severe acute respiratory syndrome (SARS) coronavious (CoV) protease. Format: biochemical.
For data set [8], the system named is Fusarium oxysporum. As to the kind of experiment: Antifungal activity, mycelial growth inhibition, Fusarium oxysporum. Format: cell-based. Put shortly:
as §1

In data set [9] the test system is HIV-1 integrase. As to the kind of experiment: HIV-1 integrase inhibition. Particulars: data not shown. The class given is biochemical.
Data set [10] deals with tumor cells. As to the kind of experiment: Antiproliferative activity on tumor cells, line not specified. The class given is cell-based. Particulars: in words. Put shortly: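 MCF-7 breast cancer and HepG2 hepatoma cells were suspended in RPMI at 2 × 10^4 cells/ml, seeded and incubated for 24 h. Graded concentrations of test peptide in complete RPMI were added for 72 h. MTT (5 mg/ml stock in PBS) was added for 4 h, plates were centrifuged, formazan was dissolved in DMSO and absorbance read at 590 nm.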

For data set [11], the system named is mouse splenocytes. Briefly: Mitogenic activity. The class given is cell-based. The conditions noted are these: data not shown; Con A positive control.
For data set [12], the system named is Mycosphaerella arachidicola. Particulars: in words; cited from earlier work.
The subject of data set [13] is Fusarium oxysporum. The conditions noted are these: in words; cited from earlier work.
In a further data set the test system is hepatoma HepG2 cell line. The conditions noted are these: read-out: IC50, antiproliferative activity; cited from earlier work.
Data set [14] deals with severe acute respiratory syndrome (SARS) coronavious (CoV) protease. The conditions noted are these: cited from earlier work.
Data set [15] has as its system fungal species. Particulars: in words; cited from earlier work.
The test system of data set [16] is a Helminthosporium species. The conditions noted are these: in words; cited from earlier work.
Data set [17] deals with tumor cells. Particulars: in words; cited from earlier work.
The test system of data set [18] is HIV-1 integrase. The conditions noted are these: cited from earlier work.
The test system of data set [19] is breast cancer MCF-7 cell line. Particulars: read-out: IC50, antiproliferative activity; cited from earlier work.
Data set [20] concerns HIV-1 reverse transcriptase. Particulars: cited from earlier work.
Data set [21] relates to mouse splenocytes. The conditions noted are these: toward mouse splenocytes; cited from earlier work.
Data set [22] deals with trypsin. Particulars: in words; cited from earlier work.
[23] abbreviates: read-out: IC50 of antifungal activity, potato dextrose agar, 23 °C, 72 h, 50% reduction in area of mycelial colony.

On to “PEGPFQGPKATKPGDLAXQTWGGWXGQTPKY [kale antifungal peptide]”, for which the half-maximal inhibitory concentration (IC50) with Helminthosporium maydis amounted to 2100 nM; in [3] (setting [23]) it was 2400 nM; with Valsa mali, 150 nM; in the data set with Fusarium oxysporum [8] (setting [23]) it was 4300 nM. For the same sequence, the pH stability result in [1] (antifungal activity after pH pretreatment, in words) is “remarkable thermostability and pH stability”. Further, the thermostability entry in data set [1] (in words) is recorded as “remarkable thermostability”; in data set [1] (in words, listed as antifungal peptide), “pronounced thermostability”. Moreover, the “acid pH range after which antifungal activity was retained” value in data set [1] (pH, pretreatment 30 min, tested pH 0–3, paper disk assay, 2 μg peptide per disk) was 2–3. For the same sequence, the “antifungal activity toward a Helminthosporium species” value in [2] is “antifungal activity toward F. oxysporum, M. arachidicola and a Helminthosporium species”. Besides, the “antifungal activity toward M. arachidicola” value in data set [3] (in words) is given as “antifungal activity toward F. oxysporum, M. arachidicola”. Further, the “trypsin inhibitory activity toward BAEE” value in the data set on trypsin [4] (BAEE as substrate, tested up to 50 μM, detailed data not shown) was “lacked trypsin inhibitory activity”. For the same sequence, the “trypsin inhibitory activity toward casein” value in the data set on trypsin [4] (casein as substrate, tested up to 10 μM, detailed data not shown) was “lacked trypsin inhibitory activity”. For the same sequence, the trypsin inhibitory activity entry in the data set with trypsin [4] (substrate not specified, in words) is on record as “did not exhibit trypsin inhibitory activity”. Also, in data set [5], the “HIV-1 reverse transcriptase inhibitory activity” value is “HIV-1 reverse transcriptase inhibitory activity; also recorded: potent antiproliferative and HIV-1 reverse transcriptase inhibitory activities”. In addition, the “antifungal potency compared with other antifungal proteins” value with fungal species [6] (compared with antifungal proteins of refs 31, 32, 40) is “more potent than that of the antifungal proteins”. Further, the antifungal activity entry in the data set with fungal species [6] is “broad spectrum of antifungal activity; also recorded: exhibit antifungal activity”; with fungal species [6] (listed as antifungal peptide), “stable and broad-spectrum antifungal activity”. The “SARS proteinase inhibitory activity” value in data set [7] was “devoid of”. Moreover, the “antifungal activity toward F. oxysporum” value in the data set with Fusarium oxysporum [8] (in words) is recorded as “antifungal activity toward F. oxysporum”. The “HIV-1 integrase inhibitory activity” value with HIV-1 integrase [9] is “devoid of”. The antiproliferative activity entry with tumor cells [10] is recorded as “demonstrated antiproliferative activity; also recorded: antiproliferative activity toward tumor cells; also recorded: potent antiproliferative”. The mitogenic activity result in the data set with mouse splenocytes [11] was “devoid of mitogenic activity”.
Take “ALSCGTVSGNLAACAGYV [B. campestris antifungal peptide]”: the “antifungal activity toward M. arachidicola” value in data set [12] is on record as “antifungal activity toward F. oxysporum, M. arachidicola”. Moreover, the “antifungal activity toward F. oxysporum” value with Fusarium oxysporum [13] is given as “antifungal activity toward F. oxysporum”. The 50% inhibitory concentration (IC50) was 5800 nM in the data set with hepatoma HepG2 cell line; 1600 nM in data set [19]; 4000 nM in data set [20] (read-out: IC50, HIV-1 reverse transcriptase inhibitory activity). The “SARS proteinase inhibitory activity” value in [14] is “Neither kale nor B. campestris antifungal peptide demonstrated HIV-1 integrase inhibitory and SARS proteinase inhibitory activities”. In addition, the antifungal activity result with fungal species [15] was “with antifungal activity”. For the same sequence, the “antifungal activity toward a Helminthosporium species” value in [16] was “antifungal activity toward F. oxysporum, M. arachidicola and a Helminthosporium species”. Also, in the data set on tumor cells [17], the “antiproliferative activity toward tumor cells” value is “antiproliferative activity toward tumor cells”. Moreover, in the data set on HIV-1 integrase [18], the “HIV-1 integrase inhibitory activity” value is “Neither kale nor B. campestris antifungal peptide demonstrated HIV-1 integrase inhibitory”. Also, the “HIV-1 reverse transcriptase inhibitory activity” value in data set [20] (in words) is given as “HIV-1 reverse transcriptase inhibitory activity”. Moreover, the mitogenic activity result with mouse splenocytes [21] is “devoid of mitogenic activity toward mouse splenocytes”.
With “SECLKEYGGDVGFGFCAPRIYPSFCVQRC [Brassica napus trypsin inhibitor]”, the trypsin inhibitory activity entry in the data set with trypsin [22] is recorded as “manifest trypsin inhibitory activity”.
